# Experimental data as given in ChEMBL document CHEMBL1126822, “7 alpha-Methyl- and 11 beta-ethoxy-substitution of [125I]-16 alpha-iodoestradiol: effect on estrogen receptor-mediated target tissue uptake” (J Med Chem, 1993).
# Target: Estrogen receptor (Mus musculus) (UniProt O08537+P19785)
# Test: Binding affinity at murine estrogen receptor by [3H]estradiol displacement.
# Format: protein assay
# Outline: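 Competitive binding in murine uterine cytoplasmic extracts, incubated 18 h at 0-4 °C with 20 nM [3H]estradiol, with or without competing steroids from 2 nM to 20 μM. RBA = 100 × ratio of competitor to unlabeled estradiol concentration giving 50% competition of specific [3H]estradiol binding. Mean of three experiments with SD.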
# Chain of Estrogen receptor (Mus musculus) (O08537 whole entry, looked up): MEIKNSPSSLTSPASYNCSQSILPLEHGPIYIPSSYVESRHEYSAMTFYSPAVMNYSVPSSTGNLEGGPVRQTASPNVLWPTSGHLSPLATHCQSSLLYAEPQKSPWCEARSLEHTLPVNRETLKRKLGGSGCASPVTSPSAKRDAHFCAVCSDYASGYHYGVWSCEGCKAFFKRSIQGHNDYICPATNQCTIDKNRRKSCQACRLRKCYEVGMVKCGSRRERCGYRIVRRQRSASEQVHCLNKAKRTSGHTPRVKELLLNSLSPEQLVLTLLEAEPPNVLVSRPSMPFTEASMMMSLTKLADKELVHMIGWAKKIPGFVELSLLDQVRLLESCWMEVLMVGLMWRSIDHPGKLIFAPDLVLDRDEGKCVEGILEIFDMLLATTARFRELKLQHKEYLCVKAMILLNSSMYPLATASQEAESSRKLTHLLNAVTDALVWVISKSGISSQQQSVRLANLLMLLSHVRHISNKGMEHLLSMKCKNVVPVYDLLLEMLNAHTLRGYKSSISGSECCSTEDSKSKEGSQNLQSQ
# Chain of Estrogen receptor (Mus musculus) (P19785 whole entry, looked up): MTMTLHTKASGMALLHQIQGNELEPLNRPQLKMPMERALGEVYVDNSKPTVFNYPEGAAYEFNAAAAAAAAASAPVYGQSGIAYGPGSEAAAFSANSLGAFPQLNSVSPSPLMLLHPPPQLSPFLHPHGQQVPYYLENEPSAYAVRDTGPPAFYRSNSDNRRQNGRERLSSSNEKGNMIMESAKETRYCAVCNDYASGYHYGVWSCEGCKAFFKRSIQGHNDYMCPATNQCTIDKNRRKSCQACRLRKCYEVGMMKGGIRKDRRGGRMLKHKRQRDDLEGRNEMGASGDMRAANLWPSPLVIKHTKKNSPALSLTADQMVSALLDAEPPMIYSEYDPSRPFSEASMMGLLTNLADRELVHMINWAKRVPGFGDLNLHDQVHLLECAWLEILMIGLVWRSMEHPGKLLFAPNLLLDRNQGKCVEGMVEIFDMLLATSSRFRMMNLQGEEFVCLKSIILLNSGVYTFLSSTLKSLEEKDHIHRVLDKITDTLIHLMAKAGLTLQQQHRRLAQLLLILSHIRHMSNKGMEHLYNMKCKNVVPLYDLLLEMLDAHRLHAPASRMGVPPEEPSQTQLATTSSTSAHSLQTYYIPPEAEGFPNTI
row,SMILES,relative binding affinity (RBA)
1,CCO[C@H]1C[C@]2(C)[C@@H](O)[C@@H](Br)C[C@H]2[C@@H]2CCc3cc(O)ccc3[C@H]21,0.6
2,CCO[C@H]1C[C@]2(C)[C@@H](O)[C@H](Cl)C[C@H]2[C@@H]2CCc3cc(O)ccc3[C@H]21,14.9
3,CCO[C@H]1C[C@]2(C)[C@H](O)[C@H](Cl)C[C@H]2[C@@H]2CCc3cc(O)ccc3[C@H]21,0.8
4,C[C@@H]1Cc2cc(O)ccc2[C@H]2CC[C@]3(C)C(=O)[C@@H](Br)C[C@H]3[C@H]12,5.3
5,C[C@@H]1Cc2cc(O)ccc2[C@H]2CC[C@]3(C)[C@@H](O)[C@H](Cl)C[C@H]3[C@H]12,71.5
6,C[C@@H]1Cc2cc(O)ccc2[C@H]2CC[C@]3(C)[C@H](O)[C@H](Cl)C[C@H]3[C@H]12,16.6
7,CCO[C@H]1C[C@]2(C)C(=O)[C@H](Cl)C[C@H]2[C@@H]2CCc3cc(O)ccc3[C@H]21,0.8
8,C[C@@H]1Cc2cc(O)ccc2[C@H]2CC[C@]3(C)[C@@H](O)[C@@H](Cl)C[C@H]3[C@H]12,4.3
9,C[C@@H]1Cc2cc(O)ccc2[C@H]2CC[C@]3(C)C(=O)[C@H](Br)C[C@H]3[C@H]12,28.4
10,C[C@@H]1Cc2cc(O)ccc2[C@H]2CC[C@]3(C)C(=O)[C@H](Cl)C[C@H]3[C@H]12,33.8
11,CCO[C@H]1C[C@]2(C)C(=O)[C@H](Br)C[C@H]2[C@@H]2CCc3cc(O)ccc3[C@H]21,0.8

# The next lines start with the values.
row,relative binding affinity (RBA),SMILES
1,16.8,CCO[C@H]1C[C@]2(C)[C@@H](O)[C@H](Br)C[C@H]2[C@@H]2CCc3cc(O)ccc3[C@H]21
2,79.1,C[C@@H]1Cc2cc(O)ccc2[C@H]2CC[C@]3(C)[C@@H](O)[C@H](Br)C[C@H]3[C@H]12
3,1.1,CCO[C@H]1C[C@]2(C)[C@H](O)[C@H](Br)C[C@H]2[C@@H]2CCc3cc(O)ccc3[C@H]21
4,13.6,C[C@@H]1Cc2cc(O)ccc2[C@H]2CC[C@]3(C)[C@H](O)[C@H](Br)C[C@H]3[C@H]12
5,7.1,C[C@@H]1Cc2cc(O)ccc2[C@H]2CC[C@]3(C)[C@@H](O)[C@@H](Br)C[C@H]3[C@H]12
6,20,CO[C@H]1C[C@]2(C)[C@@H](O)[C@H](Br)C[C@H]2[C@@H]2CCc3cc(O)ccc3[C@H]21
